# Reference: paper PMC4415995 (Advances in Therapy, 2015)
# Marks after values point to notes of the source that are not given here.
# Experiments:
# [1] = system: Japanese patients with T2DM; test: Plasma glucose concentrations, 7-day once-daily dosing; assay type: in vivo, human
# Method in brief: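 Plasma glucose was measured by a glucose dehydrogenase enzymatic UV method. Sampling was pre-breakfast/pre-dose and 0.5–24 h after breakfast on Day −1, after dosing on Days 1 and 7, and pre-breakfast on Days 11 and 14. Standardized ~600 kcal meals were given, with lunch and dinner at 4 and 12 h. AUC, Cmax and tmax were non-compartmental. MPG was the mean of the 0, 2, 4, 6, 12, 14 and 16 h values. LS mean difference vs placebo with 95% CI.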
# [2] = system: Japanese patients with T2DM; test: Sigmoid E max model regression of change in UGE on plasma luseogliflozin AUC; assay type: in vivo, human
# SGLT2 = conditions: read-out: 50% inhibitory concentration (IC50); cited from earlier work
smiles,measurement,setting,value
"CCOc1ccc(Cc2cc([C@@H]3S[C@H](CO)[C@@H](O)[C@H](O)[C@H]3O)c(OC)cc2C)cc1 [Luseogliflozin, (1S)-1,5-anhydro-1-[5-(4-ethoxybenzyl)-2-methoxy-4-methylphenyl]-1-thio-D-glucitol]",MPG0–16h LS mean difference vs placebo (95% CI),"[1]; 1 mg OD, Day 7","−27.5 (−44.1, −10.8)* mg/dL"
same,Plasma glucose AUC0–4h (after breakfast),"[1]; 1 mg OD, Day 7",780 ± 116 mg·h/dL
same,Plasma glucose AUC0–4h (after breakfast) LS mean difference vs placebo (95% CI),"[1]; 1 mg OD, Day 7","−96.7 (−173, −20.0)* mg h/dL"
same,Plasma glucose AUC4–8h (after lunch),"[1]; 1 mg OD, Day 7",787 ± 126 mg·h/dL
same,Plasma glucose AUC4–8h (after lunch) LS mean difference vs placebo (95% CI),"[1]; 1 mg OD, Day 7","−138 (−236, −40.8)* mg h/dL"
same,Plasma glucose AUC12–16h (after dinner),"[1]; 1 mg OD, Day 7",824 ± 125 mg·h/dL
same,Plasma glucose AUC12–16h (after dinner) LS mean difference vs placebo (95% CI),"[1]; 1 mg OD, Day 7","−96.2 (−169, −23.2)* mg h/dL"
same,Plasma glucose C max0–4h (after breakfast),"[1]; 1 mg OD, Day 7",240 ± 31.3 mg/dL
same,Plasma glucose C max4–8h (after lunch),"[1]; 1 mg OD, Day 7",229 ± 33.7 mg/dL
same,Plasma glucose C max4–8h (after lunch) LS mean difference vs placebo (95% CI),"[1]; 1 mg OD, Day 7","−34.7 (−62.8, −6.53)* mg/dL"
same,Plasma glucose C max12–16h (after dinner),"[1]; 1 mg OD, Day 7",242 ± 41.3 mg/dL
same,Plasma glucose C max12–16h (after dinner) LS mean difference vs placebo (95% CI),"[1]; 1 mg OD, Day 7","−29.4 (−53.8, −5.06)* mg/dL"
same,FPG (24 h after dose),"[1]; 2.5 mg OD, Day 1",141 ± 23 mg/dL
same,FPG (24 h after dose) LS mean difference vs placebo (95% CI),"[1]; 2.5 mg OD, Day 1","−23.0 (−31.6, −14.4)* mg/dL"
same,MPG0–16h,"[1]; 2.5 mg OD, Day 1",210 ± 35.7 mg/dL
same,MPG0–16h LS mean difference vs placebo (95% CI),"[1]; 2.5 mg OD, Day 1","−23.8 (−33.7, −13.9)* mg/dL"
same,Plasma glucose AUC0–4h (after breakfast),"[1]; 2.5 mg OD, Day 1",868 ± 166 mg·h/dL
same,Plasma glucose AUC0–4h (after breakfast) LS mean difference vs placebo (95% CI),"[1]; 2.5 mg OD, Day 1","−106 (−159, −53.6)* mg h/dL"
same,Plasma glucose AUC4–8h (after lunch),"[1]; 2.5 mg OD, Day 1",879 ± 176 mg·h/dL
same,Plasma glucose AUC4–8h (after lunch) LS mean difference vs placebo (95% CI),"[1]; 2.5 mg OD, Day 1","−147 (−224, −69.0)* mg h/dL"
same,Plasma glucose AUC12–16h (after dinner),"[1]; 2.5 mg OD, Day 1",944 ± 123 mg·h/dL
same,Plasma glucose AUC12–16h (after dinner) LS mean difference vs placebo (95% CI),"[1]; 2.5 mg OD, Day 1","−71.1 (−123, −19.2)* mg h/dL"
same,Plasma glucose C max0–4h (after breakfast),"[1]; 2.5 mg OD, Day 1",254 ± 48.7 mg/dL
same,Plasma glucose C max4–8h (after lunch),"[1]; 2.5 mg OD, Day 1",250 ± 54.5 mg/dL
same,Plasma glucose C max4–8h (after lunch) LS mean difference vs placebo (95% CI),"[1]; 2.5 mg OD, Day 1","−43.5 (−67.2, −19.7)* mg/dL"
same,Plasma glucose C max12–16h (after dinner),"[1]; 2.5 mg OD, Day 1",279 ± 40.2 mg/dL
same,Plasma glucose C max12–16h (after dinner) LS mean difference vs placebo (95% CI),"[1]; 2.5 mg OD, Day 1","−26.1 (−44.6, −7.60)* mg/dL"
same,FPG (24 h after dose),"[1]; 2.5 mg OD, Day 7",122 ± 14 mg/dL
same,FPG (24 h after dose) LS mean difference vs placebo (95% CI),"[1]; 2.5 mg OD, Day 7","−41.3 (−53.5, −29.0)* mg/dL"
same,MPG0–16h,"[1]; 2.5 mg OD, Day 7",181 ± 21.2 mg/dL
same,MPG0–16h LS mean difference vs placebo (95% CI),"[1]; 2.5 mg OD, Day 7","−50.1 (−66.7, −33.4)* mg/dL"
same,Plasma glucose AUC0–4h (after breakfast),"[1]; 2.5 mg OD, Day 7",738 ± 102 mg·h/dL
same,Plasma glucose AUC0–4h (after breakfast) LS mean difference vs placebo (95% CI),"[1]; 2.5 mg OD, Day 7","−221 (−297, −145)* mg h/dL"
same,Plasma glucose AUC4–8h (after lunch),"[1]; 2.5 mg OD, Day 7",802 ± 127 mg·h/dL
same,Plasma glucose AUC4–8h (after lunch) LS mean difference vs placebo (95% CI),"[1]; 2.5 mg OD, Day 7","−250 (−348, −152)* mg h/dL"
same,Plasma glucose AUC12–16h (after dinner),"[1]; 2.5 mg OD, Day 7",828 ± 63.2 mg·h/dL
same,Plasma glucose AUC12–16h (after dinner) LS mean difference vs placebo (95% CI),"[1]; 2.5 mg OD, Day 7","−149 (−224, −73.6)* mg h/dL"
same,Plasma glucose C max0–4h (after breakfast),"[1]; 2.5 mg OD, Day 7",219 ± 26.3 mg/dL
same,Plasma glucose C max4–8h (after lunch),"[1]; 2.5 mg OD, Day 7",230 ± 30.0 mg/dL
same,Plasma glucose C max4–8h (after lunch) LS mean difference vs placebo (95% CI),"[1]; 2.5 mg OD, Day 7","−65.6 (−94.0, −37.1)* mg/dL"
same,Plasma glucose C max12–16h (after dinner),"[1]; 2.5 mg OD, Day 7",250 ± 23.3 mg/dL
same,Plasma glucose C max12–16h (after dinner) LS mean difference vs placebo (95% CI),"[1]; 2.5 mg OD, Day 7","−36.2 (−61.2, −11.3)* mg/dL"
same,FPG (24 h after dose),"[1]; 5 mg OD, Day 1",132 ± 12 mg/dL
same,FPG (24 h after dose) LS mean difference vs placebo (95% CI),"[1]; 5 mg OD, Day 1","−20.8 (−29.5, −12.1)* mg/dL"
same,MPG0–16h,"[1]; 5 mg OD, Day 1",173 ± 26.7 mg/dL
same,MPG0–16h LS mean difference vs placebo (95% CI),"[1]; 5 mg OD, Day 1","−27.4 (−37.4, −17.4)* mg/dL"
same,Plasma glucose AUC0–4h (after breakfast),"[1]; 5 mg OD, Day 1",752 ± 87.6 mg·h/dL
same,Plasma glucose AUC0–4h (after breakfast) LS mean difference vs placebo (95% CI),"[1]; 5 mg OD, Day 1","−100 (−154, −46.5)* mg h/dL"
same,Plasma glucose AUC4–8h (after lunch),"[1]; 5 mg OD, Day 1",710 ± 120 mg·h/dL
same,Plasma glucose AUC4–8h (after lunch) LS mean difference vs placebo (95% CI),"[1]; 5 mg OD, Day 1","−104 (−183, −25.1)* mg h/dL"
same,Plasma glucose AUC12–16h (after dinner),"[1]; 5 mg OD, Day 1",766 ± 118 mg·h/dL
same,Plasma glucose AUC12–16h (after dinner) LS mean difference vs placebo (95% CI),"[1]; 5 mg OD, Day 1","−133 (−184, −81.7)* mg h/dL"
same,Plasma glucose C max0–4h (after breakfast),"[1]; 5 mg OD, Day 1",231 ± 16.6 mg/dL
same,Plasma glucose C max4–8h (after lunch),"[1]; 5 mg OD, Day 1",207 ± 33.1 mg/dL
same,Plasma glucose C max4–8h (after lunch) LS mean difference vs placebo (95% CI),"[1]; 5 mg OD, Day 1","−32.4 (−56.5, −8.28)* mg/dL"
same,Plasma glucose C max12–16h (after dinner),"[1]; 5 mg OD, Day 1",225 ± 33.2 mg/dL
same,Plasma glucose C max12–16h (after dinner) LS mean difference vs placebo (95% CI),"[1]; 5 mg OD, Day 1","−41.8 (−60.2, −23.5)* mg/dL"
same,FPG (24 h after dose),"[1]; 5 mg OD, Day 7",126 ± 13 mg/dL
same,FPG (24 h after dose) LS mean difference vs placebo (95% CI),"[1]; 5 mg OD, Day 7","−30.6 (−43.1, −18.1)* mg/dL"
same,MPG0–16h,"[1]; 5 mg OD, Day 7",168 ± 27.8 mg/dL
same,MPG0–16h LS mean difference vs placebo (95% CI),"[1]; 5 mg OD, Day 7","−38.9 (−55.7, −22.1)* mg/dL"
same,Plasma glucose AUC0–4h (after breakfast),"[1]; 5 mg OD, Day 7",708 ± 87.5 mg·h/dL
same,Plasma glucose AUC0–4h (after breakfast) LS mean difference vs placebo (95% CI),"[1]; 5 mg OD, Day 7","−162 (−239, −84.9)* mg h/dL"
same,Plasma glucose AUC4–8h (after lunch),"[1]; 5 mg OD, Day 7",710 ± 105 mg·h/dL
same,Plasma glucose AUC4–8h (after lunch) LS mean difference vs placebo (95% CI),"[1]; 5 mg OD, Day 7","−184 (−284, −84.3)* mg h/dL"
same,Plasma glucose AUC12–16h (after dinner),"[1]; 5 mg OD, Day 7",755 ± 137 mg·h/dL
same,Plasma glucose AUC12–16h (after dinner) LS mean difference vs placebo (95% CI),"[1]; 5 mg OD, Day 7","−131 (−205, −57.5)* mg h/dL"
same,Plasma glucose C max0–4h (after breakfast),"[1]; 5 mg OD, Day 7",222 ± 19.4 mg/dL
same,Plasma glucose C max4–8h (after lunch),"[1]; 5 mg OD, Day 7",211 ± 35.1 mg/dL
same,Plasma glucose C max4–8h (after lunch) LS mean difference vs placebo (95% CI),"[1]; 5 mg OD, Day 7","−41.0 (−69.8, −12.1)* mg/dL"
same,Plasma glucose C max12–16h (after dinner),"[1]; 5 mg OD, Day 7",223 ± 38.8 mg/dL
same,Plasma glucose C max12–16h (after dinner) LS mean difference vs placebo (95% CI),"[1]; 5 mg OD, Day 7","−33.7 (−58.4, −9.02)* mg/dL"
same,UGE as share of the maximal UGE value estimated using the E max model,"[2]; 5 mg OD, after 7 days",approximately 85%
same,"E max (maximum change in UGE), estimate (95% CI)",[2]; values on Day 1 and 7,119 g/day
same,IC50,SGLT2,2.26 nM
